Screening results deposited in PubChem BioAssay by several laboratories.
697 NFkB inh: inhibitors of PMA/ionomycin-induced NF-kB reporter, 697 cells, primary screen, B-cell NF-kB inhibitor project, cell-based, luminescence, uHTS; 697 B-cell NF-kB luciferase reporter, 16 h; inhibition, % at 4 µM; 330,000 tested, 0.33% active; AID 435022, 2010; in the data active = inhibition above about 35%
Jurkat NFkB inh: inhibitors of induced NF-kB luciferase reporter, primary screen, TCR NF-kB activation inhibitor project, cell-based, luminescence, uHTS; Jurkat, PMA/ionomycin-induced NF-kB luciferase reporter; inhibition, % at 4 µM; 330,000 tested, 0.53% active; in the data active = inhibition above about 50%
NR2E3 ag-1: NR2E3 agonists in two-hybrid cells, primary screen, cell-based, luminescence, CHO-S, Gal4-NCOR/VP16-NR2E3; Photoreceptor-specific nuclear receptor (Homo sapiens), Q9Y5X4; luciferase; inhibition of corepressor binding, % at 3.98 µM; 360,000 tested, 0.35% active; AID 602229, 2012;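 active = inhibition above the mean of all tested compounds plus 3 SD, cut at about 70% in these data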;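 also: 0% = DMSO with NR2E3 transfected cells and 100% = cells lacking NR2E3 construct; higher means lower luciferase signal from less NR2E3 corepressor binding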
miR-122 sensor: miR-122 Renilla sensor signal increase in Huh7, primary screen, miR-122 inhibitor project, cell-based, single point, plate reader | Huh7 miR-122 Renilla luciferase sensor, 48 h; neutral wells = 0, positive control = 100 | activation (reporter increase), % at 12.5 µM | 340,000 tested, 0.3% active | AID 602342, 2012;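 active = mean replicate activation score at least 90 and every replicate individually at or above 90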;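 also: higher luciferase means less miR-122 activity so hits act as miR-122 inhibitors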
FGF22 binding: binders of human FGF22 protein, primary screen, FGF22 synaptogenesis inhibitor project, biophysical, thermal shift, single point. Fibroblast growth factor 22 (Homo sapiens), Q9HCT0. activity (Tm shift, normalised), % at 9.99 µM. AID 651658, 2012. 340,000 tested, 1.5% active. recombinant FGF22 thermal shift, SYPRO orange fluorescence; percent of sucrose octasulfate shift, DMSO zero;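 active = mean Tm shift, scaled 0 neutral to 100 positive control, at about 1.3% or above, every replicate too, limit read from the data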
Target sequence (Q9HCT0 whole entry, looked up): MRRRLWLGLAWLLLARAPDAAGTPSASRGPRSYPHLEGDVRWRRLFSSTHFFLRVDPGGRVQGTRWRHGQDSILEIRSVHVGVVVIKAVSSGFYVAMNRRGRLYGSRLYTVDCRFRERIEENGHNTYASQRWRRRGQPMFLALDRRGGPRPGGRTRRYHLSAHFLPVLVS
NR2E3 ag-2: inhibitors of NR2E3-RetCOR corepressor binding, primary screen, NR2E3 agonist project, biochemical, TR-FRET, GST-NR2E3, biotin-RetCOR; inhibition of corepressor binding, % at 4.78 µM; 320,000 tested, 0.12% active; 1536-well; AID 2300, 2010;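 active = percent inhibition above the cutoff of mean plus 3 SD of all tested compounds, set per screening campaign, cut at about 20% in these data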;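 also: 0% = DMSO wells and 100% = biotin wells as full block of FRET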
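system = GST-tagged NR2E3 plus biotinylated RetCOR corepressor | input = 1.35 nM GST-NR2E3 | also added = 7 nM biotin-RetCOR | schedule = 5 h incubation at 4 °C | measured by = TR-FRET with europium anti-GST and streptavidin-D2, 340 nm excitation | read-out = percent loss of FRET ratio relative to control wells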
Jurkat NFkB conf: PMA/ionomycin-induced NF-kB reporter inhibitors, Jurkat retest, confirmation, T-cell NF-kB inhibitor project, cell-based, luminescence, single concentration | shares compounds with Jurkat NFkB inh | 2,700 tested, 27% active | inhibition, % at 4 µM | AID 435020, 2010 | Jurkat NF-kB luciferase, 16 h;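 active = inhibition reaching about 45% at 4 µM in either replicate, limit read from the data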;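 also: plate controls were PMA/ionomycin stimulated DMSO wells for no effect and unstimulated DMSO wells for full effect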
* = called active by the depositor; x = not tested or not shown; [ ] = dose if it differs, or a comment. Shown are actives, neighbours in structure and some others; about 2.2% of the full set was active somewhere.

SMILES | 697 NFkB inh | Jurkat NFkB inh | NR2E3 ag-1 | miR-122 sensor | FGF22 binding | NR2E3 ag-2 | Jurkat NFkB conf
O=C(O)C1CN(c2nc(Cl)ccc2[N+](=O)[O-])C1 | 4 | -14 | -16 | -5 | 0 | 3 | x
O=C([C@H]1[C@H](CO)[C@H]2Cn3c(cccc3=O)[C@@H]1N2CC1CCCCC1)N1CCOCC1 | x | x | x | x | 0 | x | x
CCCNC(=O)Nc1ccc2c(c1)C(=O)N(C)[C@@H]1CC[C@H](CC(=O)OC)O[C@H]1CO2 | x | x | x | -2[16.7 µM] | 0 | x | x
CCCCc1ccc(NC(=O)c2cnccn2)cc1 | -206 | -156 | -91 | -3 | 1 | -1 | -105
COc1cccc(C(=O)/C=C/Nc2cccc(O)c2)c1 | -62 | -199 | -163 | x | 0 | 1 | -182
CN(C)c1ccc(N/C=C/C(=O)c2ccccc2)cc1 | -100 | -171 | -32 | -3 | x | 4 | -49
C[C@H]1CN([C@@H](C)CO)C(=O)c2cccc(NS(=O)(=O)c3ccccc3)c2O[C@H]1CN(C)C(=O)Nc1cccc2ccccc12 | x | x | x | -11[16.7 µM] | 0 | x | x
O=C(c1cc(-c2cccc(O)c2)on1)N1CCCC1 | -85 | -114 | -94 | -1 | 0 | -1 | x
CC(=O)N1CCCCN2[C@H](CO)[C@@H](c3ccc(-c4ccncc4)cc3)[C@@H]2C1 | x | x | x | -5[16.7 µM] | 0 | x | x
COc1ccc(N/N=C/c2c(C(=O)O)ccc3ccccc23)cc1 | -9 | 54* | -24 | -9 | 0 | -1 | 42
Cc1cc(CN(C)C(=O)CC2C(=O)NCCN2CC(c2ccccc2)c2ccccc2)on1 (stereo not given) | 9 | 0 | 1 | -4 | 42 | -2 | x
N#C/C(=N\Nc1ccc(Cl)cc1)C(=N)N1CCCCC1 | -228 | -200 | -194 | 10 | x | 1 | -103
CCOC(=O)c1c(-c2ccc(-c3ccccc3)cc2)csc1NC(=O)CNCCN(C)C | -1 | 52* | 7 | -4 | -1 | -3 | 10
O=c1cc(Nc2ccc3c(c2)OCCO3)[nH]c(=O)n1C1CCCCC1 | 23 | 43 | -79 | 9 | x | 2 | x
O=C(CSc1ncnc2sccc12)Nc1ccccc1F | 3 | -8 | -4 | x | 0 | -3 | x
CO[C@@H]1CN(C)C(=O)c2cc(NC(=O)NC(C)C)ccc2OC[C@H](C)N(CCC(F)(F)F)C[C@H]1C | x | x | x | 24[16.7 µM] | x | x | x
CCCC#Cc1ccc2c(c1)O[C@H](CN(C)S(=O)(=O)c1cccc(F)c1)[C@@H](C)CN([C@H](C)CO)S2(=O)=O | x | x | x | 36[16.7 µM] | 0 | x | x
COc1ccc2c(c1)CCc1c(C(=O)NC3CCCCC3)noc1-2 | -146 | -180 | -132 | -4 | x | 0 | -125
O=C(Nc1ccccc1C(=O)O)c1cccc(NC(=O)c2ccco2)c1 | 6 | -4 | -17 | -6 | x | 5 | x
CCOC(=O)c1cc(S(=O)(=O)NCc2ccco2)cn1C | 9 | 6 | -1 | 9 | 0 | -3 | x
Fc1ccc2[nH]c3c(N4CCN(C5CCCCC5)CC4)ncnc3c2c1 | -10 | -3 | x | x | x | 0 | x
COc1ccccc1S(=O)(=O)N(C)C[C@H]1Oc2cc(/C=C/c3ccccc3)ccc2S(=O)(=O)N([C@H](C)CO)C[C@H]1C | x | x | x | 34[16.7 µM] | 0 | x | x
C[C@H](CO)N1C[C@H](C)[C@H](CN(C)Cc2ccc(C(F)(F)F)cc2)Oc2c(NC(=O)c3cnccn3)cccc2C1=O | x | x | x | 11[16.7 µM] | 0 | x | x
COc1ccc(S(=O)(=O)Nc2ccc3c(c2)CC(=O)N([C@@H](C)CO)C[C@@H](C)[C@H](CN(C)Cc2ccc4c(c2)OCO4)O3)cc1 | x | x | x | 2[16.7 µM] | 0 | x | x
